Test results as given in PMC11565791 (bioRxiv, 2025).

Legend:
H3K9 methylation states = settings: faster than H3K9me2 to me3; ref Al-Sady et al. 2013; cited from earlier work
H3K9me0 mononucleosomes = experiment: Fluorescence polarization, H3K9me0 mononucleosome; format: binding; settings: Figure 7C, SFigure 10D
Procedure, shortened: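 Reconstituted H3K9me0 mononucleosomes on fluorescein-labelled 601 DNA were fixed at 25 nM. Purified Swi6, either unphosphorylated or co-expressed with casein kinase II catalytic subunits, was titrated at 0–200 μM. Fluorescence polarization was read at ex 485 / em 528 nm and fitted to a Kd equation.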

H3Kc9me3 mononucleosomes = experiment: Fluorescence polarization, H3Kc9me3; format: binding; settings: Figure 7C, SFigure 10D
Swi6 oligomerization = experiment: Glutaraldehyde crosslinking western, oligomerization; format: biochemical; settings: 0.01% glutaraldehyde, 2 h, room temperature; compared to pSwi6; Figure 7B
Procedure, shortened: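 Purified Swi6 in storage buffer (25 mM HEPES pH 7.5, 100 mM KCl, 10% glycerol, 10 mM βME) was tested at various protein concentrations. It was crosslinked with 0.01% glutaraldehyde for 2 h at room temperature, then quenched with 50 mM Tris pH 7.4. Samples were diluted to 4.2 μM, run on 4–12% Tris-glycine gradient gels and analysed by western blot with fluorescent detection.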

[1] = system: Clr4 (H3K9me2 mononucleosome substrate); experiment: Single turnover H3K9me2 to H3K9me3 conversion by Clr4; format: biochemical, S. pombe; settings: 5 μM Clr4, 1 mM SAM, 500 nM H3K9me2 nucleosomes, 25°C
Procedure, shortened: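 Purified Clr4 (5 μM) was preincubated for 5 min at 25°C with 1 mM SAM and varying Swi6 concentrations (unphosphorylated or phosphorylated). Reactions were started by adding commercial H3K9me2 nucleosomes to 500 nM. Timepoints were stopped by boiling in Laemmli buffer, run on 18% SDS-PAGE and blotted for H3K9me3 and H4. Signals were quantified against H3K9me3 nucleosome standard curves and fitted to a single exponential rise.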

Molecule | rate of H3K9me0 to me1 and me1 to me2 conversion relative to me2 to me3 (H3K9 methylation states) | increase in affinity towards H3K9me0 nucleosome versus pSwi6 (H3K9me0 mononucleosomes) | increase in affinity towards H3Kc9me3 nucleosome versus pSwi6 (H3Kc9me3 mononucleosomes) | propensity to oligomerize (Swi6 oligomerization) | effect on conversion of H3K9me2 to H3K9me3 by Clr4 [1]
Clr4: H3K9 methylase of S. pombe | 10 X |  |  |  | 
pSwi6^S18/24A: phospho-mutant protein, S18 and S24 mutated to alanines, co-expressed with CKII (protein, left off: 6xHis, N-terminal, cleaved) MKKGGVRSYRRSSTSKRAVIDDDAEPELPSMTKEAIASHKADSGSSDNEVESDHESKSSSKKLKENAKEEEGGEEEEEDEYVVEKVLKHRMARKGGGYEYLLKWEGYDDPSDNTWSSEADCSGCKQLIEAYWNEHGGRPEPSKRKRTARPKKPEAKEPSPKSRKTDEDKHDKDSNEKIEDVNEKTIKFADKSQEEFNENGPPSGQPNGHIESDNESKSPSQKESNESEDIQIAETPSNVTPKKKPSPEVPKLPDNRELTVKQVENYDSWEDLVSSIDTIERKDDGTLEIYLTWKNGAISHHPSTITNKKCPQKMLQFYESHLTFRENE |  | 4.5 X | 2.6 X | strongly decreased propensity to oligomerize | decrease in tri-methylation
